How the values were obtained:
Rattus norvegicus = assay: Analgesic activity measured by rat tail flick assay following s.c. administration.; format: functional; design: unit not given here
How it was run: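 Male albino rats (100–120 g). Two control reaction times are taken 30 min apart before dosing. For agonist activity, test drug is given subcutaneously with no morphine, and tail-flick reaction time is retested 20 min postdrug. Activity is judged against control groups. ED50 values with 95% confidence limits are obtained by Litchfield–Wilcoxon.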

Mus musculus = assay: Analgesic activity was measured by acetic acid writhing test in mouse by giving subcutaneous injection; format: functional; design: unit not given here
How it was run: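 Male albino Charles River mice (18–22 g), five per dose, at least three doses per ED50. Salts are given in distilled water; free bases are dissolved with dilute HCl and then diluted with water. Drug is given s.c. 15 min before i.p. 0.5% HOAc (0.4 mL). Writhes are counted for 20 min, starting 5 min post-HOAc, and compared with controls. ED50 with 95% confidence limits by Litchfield–Wilcoxon.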

Row | Structure (SMILES) | ED50 (Rattus norvegicus) | ED50 (Mus musculus)
1 | COc1ccc2c3c1O[C@H]1C(=O)C[C@H](C4CC4)C4C(C2)N(C)CCC341 (stereo partly specified) | >25 | 42
2 | COc1ccc2c3c1O[C@H]1C(=O)C[C@H](C(C)(C)C)C4C(C2)N(C)CCC341 (stereo partly specified) | >25 | 17.6
3 | C=C[C@H]1CC(=O)[C@@H]2Oc3c(OC)ccc4c3C23CCN(C)C(C4)C13 (stereo partly specified) | 130 | 13.8
4 | CCC(C)[C@H]1CC(=O)C2Oc3c(OC)ccc4c3C23CCN(C)C(C4)C13 (single isomer, unassigned; form 2) |  | 14.1
5 | COc1ccc2c3c1O[C@H]1C(=O)C[C@H](c4ccccc4)C4C(C2)N(C)CCC341 (stereo partly specified) |  | >50
6 | CC[C@@H]1CC(=O)[C@@H]2Oc3c(OC)ccc4c3C23CCN(C)C(C4)C13 (stereo partly specified) | >30 | 3
7 | C[C@H]1CC(=O)[C@@H]2Oc3c(O)ccc4c3C23CCN(C)C(C4)C13 (stereo partly specified) | 1.6 | 0.24
8 | CCC[C@H]1CC(=O)[C@@H]2Oc3c(OC)ccc4c3C23CCN(C)C(C4)C13 (stereo partly specified) |  | 17.5
9 | CCC[C@@H]1CC(=O)[C@@H]2Oc3c(OC)ccc4c3C23CCN(C)C(C4)C13 (stereo partly specified) | >25 | >25
10 | CCC(C)[C@H]1CC(=O)C2Oc3c(OC)ccc4c3C23CCN(C)C(C4)C13 (single isomer, unassigned; form 1) |  | >25
11 | CCCCCCCC[C@H]1CC(=O)[C@@H]2Oc3c(OC)ccc4c3C23CCN(C)C(C4)C13 (stereo partly specified) | >50 | 25.9
12 | CC[C@H]1CC(=O)[C@@H]2Oc3c(O)ccc4c3C23CCN(C)C(C4)C13 (stereo partly specified) | 1.12 | 0.41
13 | CC[C@H]1CC(=O)[C@@H]2Oc3c(OC)ccc4c3C23CCN(C)C(C4)C13 (stereo partly specified) | 20.3 | 1.8
14 | CCCC[C@H]1CC(=O)[C@@H]2Oc3c(OC)ccc4c3C23CCN(C)C(C4)C13 (stereo partly specified) | >50 | 27
15 | COc1ccc2c3c1O[C@H]1C(=O)C[C@@H](C)C4C(C2)N(C)CCC341 (stereo partly specified) | 3.8 | 2
16 | COc1ccc2c3c1O[C@H]1C(=O)C[C@H](C(C)C)C4C(C2)N(C)CCC341 (stereo partly specified) | >55 | 21.7
17 | COc1ccc2c3c1O[C@H]1C(=O)C[C@H](C)C4C(C2)N(C)CCC341 (stereo partly specified) | 10.2 | 4.9
18 | C=C(C)[C@H]1CC(=O)[C@@H]2Oc3c(OC)ccc4c3C23CCN(C)C(C4)C13 (stereo partly specified) |  | >50

Source: ChEMBL document CHEMBL1121387, “Analgesic narcotic antagonists. 1. 8 beta-Alkyl-, 8 beta-acyl-, and 8 beta-(tertiary alcohol)dihydrocodeinones and -dihydromorphinones” (1980)
